Source: PubChem
Rows were chosen to be rich in hits. Some 4.1% of all compounds tested hit in one or more screens of this group.
Kir21 block: inhibitors of mouse Kir2.1 inward-rectifier potassium channel; Inward rectifier potassium channel 2 (Mus musculus), P35561; HEK293-Kir2.1, FluxOR thallium flux fluorescence; stronger effect = lower value; B-score at 10 µM; 310,000 tested, 0.85% active; AID 1672, 2009;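 active = fluorescence ratio B-score at or below minus 3 SD of library scores, with starting-brightness B-score within 2 SD, cut at about -4.2 in these data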;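 note: channel flux triggered by added potassium and thallium sulfate stimulus; B-score of peak minus minimum fluorescence over baseline after thallium stimulus; more negative B-score means stronger Kir2.1 block with less thallium influx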
RGS4 block: RGS4 inhibitors, primary screen, cell-based, HEK293 M3R inducible RGS4, calcium flux | Regulator of G-protein signaling 4 (Homo sapiens), P49798 | Fluo-4 calcium flux; stronger effect = higher value; triggered by carbachol at its EC20 | B-score at 10 µM | 310,000 tested, 0.45% active;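 active = B-score, a plate-corrected calcium signal, over three deviations above library mean, with baseline fluorescence within five deviations of library mean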;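 note: RGS4 expression induced by doxycycline in cells with stable M3 receptor; B-score is computed from the integrated fluorescence ratio over baseline after carbachol; higher B-score means a larger calcium signal and so more RGS4 inhibition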
Target sequence (P49798 whole entry, looked up): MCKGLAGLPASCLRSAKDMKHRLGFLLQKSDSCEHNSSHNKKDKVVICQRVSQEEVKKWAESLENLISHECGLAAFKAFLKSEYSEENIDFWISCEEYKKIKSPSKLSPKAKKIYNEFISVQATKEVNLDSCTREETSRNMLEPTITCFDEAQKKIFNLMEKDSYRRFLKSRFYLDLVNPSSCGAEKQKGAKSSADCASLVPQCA
MrgX1 antagonist: antagonists of human MrgX1 receptor, primary screen, HEK293 cells, Fluo-4 calcium flux; BAM8-22 antagonism; stronger effect = lower value; B-score at 10 µM; 310,000 tested, 1.3% active; AID 588676, 2011;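 active = calcium-response B-score plate-corrected more than 3 library SD below zero, starting fluorescence within 5 deviations, no agonist response on first addition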;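 note: peak minus trough fluorescence over baseline after final BAM8-22 challenge near maximal dose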
Target sequence (Q96LB2 whole entry, looked up): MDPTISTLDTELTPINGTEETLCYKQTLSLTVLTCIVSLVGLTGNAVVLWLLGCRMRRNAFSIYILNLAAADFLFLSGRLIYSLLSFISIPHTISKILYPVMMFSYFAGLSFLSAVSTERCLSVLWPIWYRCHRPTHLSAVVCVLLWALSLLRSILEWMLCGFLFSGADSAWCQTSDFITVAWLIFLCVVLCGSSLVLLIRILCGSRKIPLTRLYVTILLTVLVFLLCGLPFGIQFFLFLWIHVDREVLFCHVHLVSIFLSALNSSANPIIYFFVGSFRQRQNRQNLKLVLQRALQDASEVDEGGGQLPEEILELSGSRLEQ
RGS4 act: RGS4 potentiators or activators, primary screen, cell-based, HEK293 M3R inducible RGS4, calcium flux; carbachol calcium flux Fluo4; stronger effect = lower value; B-score at 10 µM; 310,000 tested, 0.92% active;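 active = B-score of the integrated calcium signal more than 4 SD below the library mean, with starting fluorescence not abnormally high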;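 note: negative B-score means reduced calcium response which marks RGS4 activation or potentiation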
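test system = HEK293 cells with stable M3R and inducible RGS4 | schedule = recording 10 s baseline at 1 Hz, 100 s post-agonist | technique = Fluo4-AM (2 µM) calcium-flux fluorescence, kinetic read | measure = Agonist-evoked peak-minus-minimum fluorescence over baseline, integrated ratio, B score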
MrgX1 ag: agonists of human MrgX1 receptor, primary screen, HEK293 cells, Fluo-4 calcium flux; B-score at 10 µM; Fluo-4 calcium fluorescence, agonist mode; stronger effect = higher value; 310,000 tested, 0.44% active;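 active = calcium response B-score plate-corrected fluorescence ratio at least 3 library SD, with starting fluorescence B-score inside 5 SD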
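Test system: Stable human MrgX1 HEK293 cell line | Schedule: Overnight plating before 1 h dye loading | Read-out basis: Baseline-normalised fluorescence change ratio, B-scored | Detection: Kinetic calcium dye fluorescence, Fluo-4 NW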
MrgX1 PAM: positive allosteric modulators of MrgX1, primary screen, HEK293 cells, Fluo-4 calcium flux; Mas-related G-protein coupled receptor member X1 (Homo sapiens), Q96LB2; FDSS; stronger effect = higher value; B-score at 10 µM; 310,000 tested, 0.63% active; AID 588675, 2011;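 active = plate-corrected calcium response at least 3 library SD above typical, normal starting fluorescence, not activating the receptor alone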;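 note: compound read alongside a low EC10 to EC30 dose of BAM8-22 agonist; peak minus trough fluorescence over baseline measured at the second addition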
Active calls of the source: *; i = inactive; . = no result given.

SMILES	Kir21 block	RGS4 block	MrgX1 antagonist	RGS4 act	MrgX1 ag	MrgX1 PAM
N#CC(c1ccc(Cl)cc1)c1ccc2c(C(F)(F)F)cc(C(F)(F)F)nc2n1 (stereo unspecified)	-2.1	i	i	-8.1*	i	i
CC(C)Cn1c(-c2ccncc2)n[nH]c1=S	3	i	i	i	i	i
COc1ccc(-c2nc3ccc(C)cn3c2NCc2ccc3c(c2)OCO3)cc1	-0.95	i	i	i	i	i
CC(=O)Nc1sc2c(c1C(c1ccncc1)N1CCOCC1)CCCC2 (stereo unspecified)	0.49	i	i	i	i	i
COc1cc(/C=N/Nc2nc(C)cc(=O)[nH]2)ccc1O	0	i	i	i	i	i
Cc1ccc(C(=O)OCC(=O)c2c[nH]c3ccccc23)cc1	2	i	i	i	i	i
O=C(NNC(=S)NC(=O)c1ccccc1)c1ccc([N+](=O)[O-])cc1	1.2	i	i	i	77*	i
Cc1c(CCC(=O)N2CCC(C(=O)O)CC2)c(=O)oc2cc3oc4c(c3cc12)CCCC4	-0.05	i	i	i	i	i
C/C(N)=C(/C#N)C(=O)CSc1nc2ccccc2n1CC(C)C	-0.68	i	i	i	i	i
CCS(=O)(=O)C1=NN2C(=N)/C(=C\c3ccc(OS(=O)(=O)c4ccccc4)c(OC)c3)C(=O)N=C2S1	0.88	i	i	i	i	i
NC(=S)N/N=C/c1c[nH]c2ccc(OCc3ccccc3)cc12	-0.07	i	i	-7.1*	i	i
CC1(C)CC(C)(c2ccc(O)cc2O)N(c2cccc(Cl)c2)C(=S)N1 (stereo unspecified)	.	.	i	.	i	i
COC(=O)CC1=C(C(=O)OC)C(c2cccc(OCC(N)=O)c2)C(C#N)=C(N)O1 (stereo unspecified)	-1.9	i	i	i	34*	i
CCCCN(CCCC)c1nc2ccccc2nc1C(C#N)C(=O)NCCCOC (stereo unspecified)	-1.6	i	i	-9.5*	i	i
Cc1c(C)[n+](=O)c2c(n1[O-])CCC2	2.5	i	i	i	i	i
O=c1c2ccc(Cl)cc2nc(-c2ccc([N+](=O)[O-])cc2)n1O	1	i	i	i	54*	i
O=C(Nc1cccn(Cc2cccc(F)c2)c1=O)NC1CCCCC1	0.46	i	i	i	i	i
CCC(=O)N1CCN(c2ccc(NC(=O)c3cc4ccccc4o3)cc2Cl)CC1	0.36	i	i	-7.5*	i	i
Cc1cc(C)cc(-n2c(C)cc(/C=C3\C(=N)N4N=C(CC(C)C)SC4=NC3=O)c2C)c1	-0.09	i	i	-7.8*	i	i
CCOc1ccccc1CN1CCN(S(=O)(=O)CC)CC1	0.46	i	i	i	i	i
NNC(=O)COc1cccc(C(F)(F)F)c1	0.02	i	i	i	i	i
Cc1cccc(N2C(=NC(=O)c3ccccc3)SC3CS(=O)(=O)CC32)c1 (stereo unspecified)	-1.2	i	i	i	i	i
O=C1C(Cl)=C(NC(=O)c2ccccc2)C(=O)C(Cl)=C1NC(=O)c1ccccc1	0.59	7.3*	i	i	i	i
N#C/C(=C/c1ccc(N2CCCCC2)o1)c1cccc(F)c1	-2.2	i	-6.4*	i	i	i
CC(C)NCCCCOc1ccccc1-c1ccccc1	-5.6*	i	i	i	i	i
SMILES	Kir21 block	RGS4 block	MrgX1 antagonist	RGS4 act	MrgX1 ag	MrgX1 PAM
CCOC(=O)CSc1nc(Nc2ccc3c(c2)OCO3)c2ccccc2n1	-1	i	i	i	i	i
CN(C)CCCN1c2ccccc2Sc2ccc(C(F)(F)F)cc21	-5.1*	i	i	-8.3*	i	i
CCOc1ccc(N=C2C(=O)N(CN3CCOCC3)c3ccccc32)cc1	0.01	i	i	i	33*	i
COc1ccc(N=C2S/C(=C\c3ccc(N4CCOCC4)o3)C(=O)N2CCc2c[nH]c3ccccc23)cc1	0.16	i	-7.1*	i	i	i
CCS(=O)(=O)N1N=C(c2cccc(NS(C)(=O)=O)c2)CC1c1ccccc1 (stereo unspecified)	-2	i	-5.5*	i	i	i
Cc1ccc(-c2cc(C(F)F)nc(NCc3cccs3)n2)cc1	-0.61	i	i	i	i	i
Cc1ccc(S(=O)(=O)N2CCC(c3nnc(SCCN4CCCC4)n3C)CC2)cc1	-0.84	i	i	i	i	i
Cn1c(=O)c2c(nc(SCCN3CCCCC3)n2Cc2ccc(Cl)cc2)n(C)c1=O	-2.4	i	i	-7*	i	i
COc1cccc(CC2(CO)CCCN(Cc3cc4ccccc4[nH]3)C2)c1 (stereo unspecified)	-4.2*	i	i	i	i	i
C=CCOc1c(Br)cc(/C=N/NC(N)=O)cc1OC	0.88	i	i	i	i	i
COC(=O)CNC(=O)CNC(=O)Nc1ccccc1Cl	0.03	i	i	i	i	i
Cc1sc2ncnc(NC3CCN(Cc4ccccc4)CC3)c2c1C	-5.5*	i	i	i	i	i
O=C(COc1ccccc1)Nc1nnc(-c2ccc(F)cc2)o1	1.5	i	i	i	i	i
CCC(O)(C#CCN1CCCCC1)CC	0.68	i	i	i	i	i
CC(C)N(CC#CC(O)(c1ccccc1)c1ccccc1)C(C)C	0.85	i	i	i	i	i
Cc1cc(C)nc(N2CCC(C(=O)N3CCN(c4cc(Cl)ccc4C)CC3)CC2)n1	1.3	i	i	-7.3*	i	i
COC1=C/C(=C/c2c(N)n3nc(CC(=O)N4CCCCC4)sc3nc2=O)C=CC1=O	-2.9	i	i	i	69*	i
COc1ccc(-n2cc(-c3ccccc3)c3c(N4CC(C)OC(C)C4)ncnc32)cc1 (stereo unspecified)	-1.3	i	i	-7*	i	i
